# An excerpt weighted towards active compounds, which were near 3.1% of everything screened.
# KCNK9 block: inhibitors of human KCNK9 two-pore domain potassium channel | HEK293 KCNK9, FluxOR thallium flux fluorescence; active compounds read low | B-score at 10 µM | 310,000 compounds, 1.2% hits | AID 488922;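 active means ratio B-score over 3 SD below the library mean, with starting fluorescence within 5 SD of its mean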;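 further: negative B-score means less thallium flux so channel inhibition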
# KCNQ1 pot: potentiators or activators of human KCNQ1 potassium channel | 310,000 compounds, 0.35% hits | AID 2648 | P51787 | B-score at 10 µM | CHO-K1 KCNQ1, thallium flux FluxOR fluorescence; active compounds read high;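 active means fluorescence ratio B-score, a plate-corrected score, at least three library SD, with initial intensity B-score within 5 SD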
# Target sequence (P51787 whole entry, looked up): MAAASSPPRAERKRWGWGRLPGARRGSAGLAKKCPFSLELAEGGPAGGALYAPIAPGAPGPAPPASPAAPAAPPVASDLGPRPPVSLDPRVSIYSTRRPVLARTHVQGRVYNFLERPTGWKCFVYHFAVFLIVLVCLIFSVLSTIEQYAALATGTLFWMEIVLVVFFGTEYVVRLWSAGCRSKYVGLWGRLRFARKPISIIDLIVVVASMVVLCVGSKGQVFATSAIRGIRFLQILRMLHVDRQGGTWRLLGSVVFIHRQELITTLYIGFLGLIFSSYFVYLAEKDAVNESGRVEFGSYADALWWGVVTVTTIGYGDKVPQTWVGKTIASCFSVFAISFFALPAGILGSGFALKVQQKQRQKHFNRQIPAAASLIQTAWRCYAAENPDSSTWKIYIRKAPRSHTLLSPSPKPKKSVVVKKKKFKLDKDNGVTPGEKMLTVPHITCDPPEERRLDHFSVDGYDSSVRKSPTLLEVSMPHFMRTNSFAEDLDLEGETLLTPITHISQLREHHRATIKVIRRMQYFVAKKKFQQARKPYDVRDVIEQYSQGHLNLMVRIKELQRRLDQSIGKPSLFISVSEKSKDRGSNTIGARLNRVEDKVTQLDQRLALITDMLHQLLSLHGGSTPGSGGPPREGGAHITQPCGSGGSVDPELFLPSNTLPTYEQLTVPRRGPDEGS
#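 assay system = CHO-K1 cells stably expressing KCNQ1 | medium = assay buffer, equal DMSO in all wells | timing = 37 °C overnight plating, 90-min dark dye load, 20-min compound pretreatment | measured by = kinetic FluxOR thallium fluorescence, 10-s 1-Hz baseline, 110-s post-stimulus read | measure = fluorescence change relative to baseline, converted to B score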
# KCNQ1 inh: blocks the human KCNQ1 potassium channel; P51787; CHO-K1 KCNQ1, FluxOR thallium flux fluorescence; active compounds read high; B-score at 10 µM; 310,000 compounds, 1.3% hits;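 active means compounds whose thallium flux B-score, printed positive for inhibition, exceeds three library SD while starting fluorescence stays within three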;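 further: channel opened by potassium depolarization with thallium stimulus after 20 min compound exposure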
# KCNK3 inh: human KCNK3 channel inhibition, primary screen. O14649. CHO-KCNK3 thallium flux, FluxOR fluorescence; active compounds read low. B-score at 10 µM. 340,000 compounds, 0.84% hits;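 active means B-score under library mean minus 4 SD, starting fluorescence ratio at most library mean plus 5 SD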;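 further: more negative B-score means stronger inhibition of thallium flux through KCNK3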
# hERG protect: shields human hERG channel from block by proarrhythmic agents. Q12809. CHO-hERG, FluxOR thallium flux, dofetilide IC70 present. activation (rescue from dofetilide block), less the hit threshold, % at 10 µM. 310,000 compounds, 0.51% hits. AID 1511;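 active means activation above the mean of controls blocked by dofetilide plus 5 SD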;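 further: thallium influx through hERG after potassium depolarization seen as dye fluorescence rise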
# KCNQ1 block val: confirmation of human KCNQ1 potassium channel inhibitors | 1,600 compounds, 93% hits | inhibition, % at 10 µM | AID 588353 | shares compounds with KCNQ1 inh | KCNQ1 cell line, FluxOR thallium flux fluorescence;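 active means primary screen active, with duplicate mean exceeding buffer control mean plus 3 SD of buffer wells, cut at about 28% in these data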
# CHO Tl flux: counter-screen for KCNQ1 inhibitors: effect in parental CHO cells; shares compounds with KCNQ1 inh; parental CHO-K1, FluxOR thallium flux fluorescence ratio; active compounds read low; zero means no signal rise above baseline; fluorescence ratio (Tl flux) at 10 µM; 1,600 compounds, 21% hits; AID 588366;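 active means mean of duplicate thallium-flux fluorescence ratios in parental host cells more than 5 SD below the buffer control mean, cut at about 0.38 in these data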;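 further: ratio is peak minus minimum fluorescence divided by baseline fluorescence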
# KCNQ1 ephys val: confirmation of human KCNQ1 potassium channel inhibitors by electrophysiology; shares compounds with KCNQ1 inh; KCNQ1-CHO cells, automated patch clamp current; calls only at 10 µM; 490 compounds, 20% hits;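 active means KCNQ1 current drop exceeding 3 SD of negative control wells, seen in both duplicate runs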;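 further: steady state current during a 2 s step from -80 to +40 mV; negative values mean current inhibition and positive values mean potentiation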
# KCNQ2 spec: selectivity of KCNQ1 inhibitors: inhibition of rat KCNQ2 channel; shares compounds with KCNQ1 inh; KCNQ2 cells, FluxOR thallium flux fluorescence; inhibition, % at 10 µM; 1,600 compounds, 71% hits;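 active means mean percent inhibition of the KCNQ2 thallium signal more than 5 SD above the buffer-only control wells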;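 further: KCNQ2 expressed in CHO cells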
# KCNQ1-KCNE1 inh: KCNQ1 inhibitor that also blocks human KCNQ1/KCNE1 channel; shares compounds with KCNQ1 inh; KCNQ1/KCNE1 cells, FluxOR thallium flux fluorescence; inhibition, % at 10 µM; 1,600 compounds, 77% hits; AID 652147;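 active means mean percent inhibition of duplicate wells above the buffer-only control mean plus 3 SD of those controls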
# KCNK9 block conf: human KCNK9 inhibitor confirmation. inhibition, % at 10 µM. HEK293 KCNK9 cells, FluxOR thallium flux fluorescence. 4,900 compounds, 43% hits. shares compounds with KCNK9 block;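 active means thallium signal inhibited by more than 5 SD of the compound-free buffer control wells, on both duplicate plates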
# Kir21 sel: selectivity of KCNK9 modulators against mouse Kir2.1 | shares compounds with KCNK9 block | Kir2.1 cells, FluxOR thallium flux fluorescence | inhibition, % at 10 µM | 4,900 compounds, 4% hits | AID 492993;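 active means thallium signal drop more than 5 SD beyond the mean of the no-compound control wells, seen in both duplicate plates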;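 further: signal is fluorescence rise after thallium addition divided by baseline fluorescence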
# HEK293 Tl ctr: second check of KCNK9 modulator effects in non-induced HEK293 cells; shares compounds with KCNK9 block; FluxOR thallium flux; inhibition, % at 10 µM; 4,900 compounds, 40% hits; AID 492997;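 active means thallium signal drop beyond 5 SD of the untreated control mean, on both duplicate plates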
# KCNK3 inh conf: confirmation of human KCNK3 two-pore domain potassium channel inhibitors; shares compounds with KCNK3 inh; CHO-KCNK3 thallium flux, FluxOR fluorescence; 0% buffer, 100% carvedilol maximal block; ratio percent of control, % at 10 µM; 2,400 compounds, 99% hits; AID 651638;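 active means ratio percent of control, averaged over triplicates, above buffer control mean plus 5 SD, cut at about 64% in these data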;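 further: ratio is the fluorescence rise from min to max over baseline after thallium stimulus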
# KCNK3 uninduced: KCNK3 inhibitor counter-screen hit in non-induced cells; shares compounds with KCNK3 inh; non-induced KCNK3 parental cells, FluxOR thallium flux; active compounds read low; thallium flux ratio (lower = more inhibition) at 10 µM; 2,400 compounds, 40% hits; AID 651747;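 active means thallium flux ratio, averaged over three wells, more than 5 SD below the buffer control mean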;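 further: host cells are CHO cells without KCNK3 induction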
# A number is an active result; – = inactive; · = no result given; + = active, no number.
SMILES,KCNK9 block,KCNQ1 pot,KCNQ1 inh,KCNK3 inh,hERG protect,KCNQ1 block val,CHO Tl flux,KCNQ2 spec,KCNQ1-KCNE1 inh,KCNK3 inh conf,KCNK3 uninduced,others
Cc1cc(C(=O)Nc2cc(S(C)(=O)=O)ccc2Cl)c(C)o1,·,·,·,–,·,·,·,·,·,·,·,
COc1cccc(C(=O)Oc2ccc(/C=N/NC(=O)c3ccncc3)cc2OC)c1,–,–,–,–,–,·,·,·,·,·,·,
CCOc1ccc(C(=O)Nc2cccc(-c3nc4cccnc4o3)c2)cc1Cl,-16,–,9,-10,–,135,–,110%,190%,125,–,KCNQ1 ephys val=–;KCNK9 block conf=46%;Kir21 sel=–;HEK293 Tl ctr=–
COc1ccc(CCNC(=O)N2c3ccccc3Sc3ccccc32)cc1,–,–,–,–,–,·,·,·,·,·,·,KCNK9 block conf=–;Kir21 sel=–;HEK293 Tl ctr=–
COc1cc(C)ccc1OCCOCCOc1cc(C)c(C)cc1Br,–,–,–,–,–,·,·,·,·,·,·,KCNK9 block conf=–;Kir21 sel=–;HEK293 Tl ctr=–
Cc1nc(N2CCN(Cc3ccc4c(c3)OCO4)CC2)c2cc(-c3ccccc3)sc2n1,–,–,7,-10.1,–,118.0,–,111.0%,130.0%,94.7,–,KCNQ1 ephys val=–
CCOC(=O)Cn1c(C)[n+](CC(=O)c2ccccc2)c2ccccc21,–,–,–,–,–,·,·,·,·,·,·,
Fc1ccc(C2c3[nH]c4ccccc4c3CCN2Cc2cccn2-c2ncccn2)cc1 (configuration not stated),-7.8,–,6,-14,–,84,–,72%,97%,121,0.15,
COc1ccccc1N1CCN(C(=O)c2oc3cc(C)cc(C)c3c2C)CC1,–,–,–,–,–,·,·,·,·,·,·,KCNK9 block conf=–;Kir21 sel=–;HEK293 Tl ctr=–
Cc1cc(NCCNC2=CC(=O)CCC2)nc2ccccc12,–,–,–,–,–,·,·,·,·,·,·,
COC(=O)c1sc(-c2ccc(C(C)(C)C)cc2)cc1NC(=O)c1ccccc1C(=O)O,–,–,–,–,–,·,·,·,·,·,·,KCNK9 block conf=–;Kir21 sel=–;HEK293 Tl ctr=–
Cc1cc(C)n(CCC(=O)N2CCN(S(=O)(=O)c3ccccc3)CC2)n1,–,–,–,–,–,·,·,·,·,·,·,
Cc1ccc(NC(=S)NCc2ccccc2)cc1S(=O)(=O)N1CCCCC1,–,–,6,-11,–,108,–,62%,–,116,–,KCNQ1 ephys val=–
CCc1ccc(OCC(=O)c2c(O)c3ccccc3oc2=O)cc1,–,–,–,–,–,·,·,·,·,·,·,
CC(C(=O)NCC1CCCCC1)N(C)Cc1ccc(Br)cc1 (configuration not stated),–,–,8,-15,–,69.0,–,92.0%,66.0%,120.7,0.156,
Cc1ccc2c(c1)sc(-c1ccc(N(C)C)cc1)[n+]2C,–,–,16,-20.5,–,+,0.277,–,–,143.3,0.121,
COC(=O)C1C(c2ccccc2)C(C(=O)OCc2ccco2)C1c1ccccc1 (configuration not stated),-8.3,–,6,-11,–,95,0.36,111%,164%,116,0.15,KCNK9 block conf=44%;Kir21 sel=–;HEK293 Tl ctr=24%
CCOc1ccc(OCC)c(NC(=O)Nc2ccc3c(c2)N(C)C(=O)CS3)c1,–,–,14,-16,–,82,–,90%,152%,119,–,
CN(CC(O)COc1ccc(OCC(O)CN(C)C2CCCCC2)cc1)C1CCCCC1 (configuration not stated),–,–,–,–,–,·,·,·,·,·,·,
O=C(Nc1ccccc1Cl)C(Cl)C(=O)c1ccccc1 (configuration not stated),·,·,·,–,·,·,·,·,·,·,·,
Cc1cccc(N2CCN(C(=O)c3c(C)nn(Cc4ccccc4Cl)c3C)CC2)c1C,–,–,–,–,–,·,·,·,·,·,·,KCNK9 block conf=–;Kir21 sel=–;HEK293 Tl ctr=–
Cc1cccc(OCC(=O)Nc2ccccc2N2CCCCC2)c1C,-8.4,–,9,–,–,102,–,88%,150%,110,–,KCNQ1 ephys val=–;KCNK9 block conf=54%;Kir21 sel=34%;HEK293 Tl ctr=42%
COc1cc(CN2CCCC(C(=O)c3ccc4c5c(cccc35)CC4)C2)cc(OC)c1O (configuration not stated),–,–,–,–,–,·,·,·,·,·,·,KCNK9 block conf=–;Kir21 sel=–;HEK293 Tl ctr=–
CCOC(=O)c1c(CSC(=N)N)n(C)c2cc(Br)c(OC(C)=O)cc12,–,–,8,-8.79,–,43.0,–,60.0%,78.5%,117.3,0.136,
COc1ccc(NC(=O)c2sc3nc(C)nc(N4CCN(c5ccccn5)CC4)c3c2C)cc1Cl,–,–,9,-12.3,–,97.5,–,88.0%,105.0%,118.0,0.154,KCNQ1 ephys val=–
SMILES,KCNK9 block,KCNQ1 pot,KCNQ1 inh,KCNK3 inh,hERG protect,KCNQ1 block val,CHO Tl flux,KCNQ2 spec,KCNQ1-KCNE1 inh,KCNK3 inh conf,KCNK3 uninduced,others
CC(NC(=O)C1CCN(C(=O)c2ccc(F)cc2)CC1)c1ccc(S(N)(=O)=O)cc1 (configuration not stated),·,·,·,–,·,·,·,·,·,·,·,
COc1ccccc1N(Cc1ccccc1)S(=O)(=O)c1cccc(C(=O)Nc2ccccn2)c1,–,–,–,–,–,·,·,·,·,·,·,
COc1ccccc1NS(=O)(=O)c1cccc(C(=O)N2CCN(Cc3ccc4c(c3)OCO4)CC2)c1,–,–,–,–,–,·,·,·,·,·,·,
CN(CC(=O)NCc1ccc(F)cc1)CC(=O)Nc1ccc(Cl)c(C(F)(F)F)c1,–,–,8,-11,–,104.0,–,86.7%,62.5%,112.7,–,KCNQ1 ephys val=+
O=C(N/N=C/c1cc(Br)c(O)c(Br)c1)c1cc2c(ccc3ccccc32)o1,–,–,15,-11,–,160,0.32,130%,+,136,0.093,
CCOC(=O)N1CCN(C(=O)c2ccc3c(c2)N(Cc2cc(C)ccc2C)C(=O)c2ccccc2S3=O)CC1 (configuration not stated),–,–,–,–,–,·,·,·,·,·,·,
CCCN(C(=O)CCSc1ccc(F)cc1)c1c(N)n(Cc2ccccc2)c(=O)[nH]c1=O,–,–,–,–,–,·,·,·,·,·,·,
O=C(Nc1ccc(Cl)c(Cl)c1)c1ccncc1,–,–,–,–,–,·,·,·,·,·,·,

# Compound activity as filed in PubChem BioAssay.
